ChEMBL document CHEMBL2034883, “Asperjinone, a nor-neolignan, and terrein, a suppressor of ABCG2-expressing breast cancer cells, from thermophilic Aspergillus terreus” (J Nat Prod, 2012)
Activity calls are given as the source filed them. No cut-off for these calls is given here.

Legend:
[1] = system: MCF7; assay: Cytotoxicity against human MCF7 cells at 100 uM after 96 hrs by MTT assay; type: functional, cell-based
[2] = system: MCF7; assay: Cytotoxicity against human MCF7 cells assessed as suppression of SP-positive cells at 10 uM after 90 mins by Hoechst staining-based FACS analysis (reference value: 2.71%); type: functional
[3] = system: MCF7; assay: Induction of apoptosis in human MCF7 cells assessed as viable cells at 10 nM after 96 hrs by annexinV/propidium iodide staining-based flow cytometric analysis (reference value: 89 %); type: functional; conditions: MCF7, 96 h, read-out: Activity
[4] = system: MCF7; assay: Induction of apoptosis in human MCF7 cells assessed as necrotic cells at 10 nM after 96 hrs by annexinV/propidium iodide staining-based flow cytometric analysis (reference value: 2.89 %); type: functional
[5] = system: MCF7; assay: Cytotoxicity against human MCF7 cells assessed as suppression of SP-positive cells at 1 nM after 90 mins by Hoechst staining-based FACS analysis (reference value: 2.71%); type: functional
Outline: (§1)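 Side-population assay. MCF-7 cells (1 × 10^6) trypsinized, washed three times in PBS and resuspended in HBSS with 2% FBS and 10 mM HEPES. Incubated with Hoechst 33342 (5 μg/mL) at 37 °C for 90 min with or without compound (1 or 10 nM). FTC (10 μM) used as control. SP fraction gated by flow cytometry. At least three independent experiments.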

[6] = system: MCF7; assay: Induction of apoptosis in human MCF7 cells assessed as early apoptotic cells at 10 nM after 96 hrs by annexinV/propidium iodide staining-based flow cytometric analysis (reference value: 3.05 %); type: functional
[7] = system: MCF7; assay: Cytotoxicity against human MCF7 cells assessed as suppression of SP-positive cells at 10 nM after 90 mins by Hoechst staining-based FACS analysis (reference value: 2.71%); type: functional; outline: as §1
[8] = system: MCF7; assay: Cytotoxicity against ABCG2-positive human MCF7 cells after 96 hrs by Western blot analysis; type: functional, cell-based; conditions: in the assay text read “FACS analysis” for “Western blot analysis”
Outline: (§2)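 ABCG2+ subpopulation counted by flow cytometry. MCF-7 cells (2.0 × 10^4) treated 96 h, trypsinized, washed in PBS and resuspended in HBSS with 2% FBS and 10 mM HEPES (10^6/100 μL). Labelled with anti-ABCG2 (5D3) for 30 min, then PE anti-mouse IgG for 15 min. PI (2 μg/mL) added to exclude dead cells. Total ABCG2+ cell number reported as mean ± SD of at least three independent experiments.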

[9] = system: MCF7; assay: Induction of apoptosis in human MCF7 cells assessed as late apoptotic cells at 10 nM after 96 hrs by annexinV/propidium iodide staining-based flow cytometric analysis (reference value: 5.02 %); type: functional
[10] = system: MCF7; assay: Cytotoxicity against ABCG2-positive human MCF7 cells at 1 nM after 96 hrs by Western blot analysis; type: functional, cell-based; conditions: in the assay text read “FACS analysis” for “Western blot analysis”; outline: as §2
[11] = system: MCF7; assay: Growth inhibition of human MCF7 cells at 1 nM after 96 hrs by MTT assay; type: functional; conditions: MCF7, 96 h, read-out: GI
[12] = system: MCF7; assay: Cytotoxicity against ABCG2-positive human MCF7 cells at 10 nM after 96 hrs by Western blot analysis; type: functional, cell-based; conditions: in the assay text read “FACS analysis” for “Western blot analysis”; outline: as §2
[13] = system: MCF7; assay: Down regulation of ABCG2 expression in human MCF7 cells at 1 nM after 96 hrs by Western blot analysis; type: functional, cell-based
Outline: (§3)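 MCF-7 cells (2.0 × 10^5) exposed to 1 nM for 24, 48, 72 and 96 h; 10 nM paclitaxel as control. Lysed in RIPA (pH 8) with protease and phosphatase inhibitors; 40 μg protein per lane run on 10% SDS-PAGE and transferred to PVDF. Blocked in 5% milk/TBST 1 h; primary antibody overnight at 4 °C. Anti-ABCG2 1:100, anti-PARP and anti-caspase-7 each 1:1000. ECL detection.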

[14] = system: MCF7; assay: Inhibition of PI3K-mediated Akt phosphorylation at Ser473 in human MCF7 cells at 1 nM after 6 hrs by Western blot analysis; type: cell-based
Outline: (§4)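 MCF-7 cells (2.0 × 10^5) exposed to 1 nM for 1, 3 and 6 h; 10 μM LY294002 as positive control. RIPA lysates, 40 μg per lane, 10% SDS-PAGE and PVDF transfer. Probed overnight at 4 °C with anti-Akt and anti-phospho-Akt Ser473 (1:1000 each), with β-actin (1:10000) as loading control. ECL detection.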

[15] = system: PANC-1; assay: Cytotoxicity against human PANC1 cells after 96 hrs by MTT assay; type: functional, cell-based; conditions: PANC-1, 96 h
[16] = system: MCF7; assay: Induction of apoptosis in human MCF7 cells assessed as early apoptotic cells at 1 nM after 96 hrs by annexinV/propidium iodide staining-based flow cytometric analysis (reference value: 3.05 %); type: functional
[17] = system: MCF7; assay: Induction of apoptosis in human MCF7 cells assessed as necrotic cells at 1 nM after 96 hrs by annexinV/propidium iodide staining-based flow cytometric analysis (reference value: 2.89 %); type: functional
[18] = system: MCF7; assay: Cytotoxicity against human MCF7 cells after 48 hrs by MTT assay; conditions: MCF7, 48 h
[19] = system: MCF7; assay: Down regulation of Akt expression in human MCF7 cells at 1 nM after 6 hrs by Western blot analysis; type: functional, cell-based; outline: as §4
[20] = system: MCF7; assay: Induction of apoptosis in human MCF7 cells assessed as PARP cleavage at 1 nM after 96 hrs by Western blot analysis; type: functional, cell-based; outline: as §3
[21] = system: HepG2; assay: Cytotoxicity against human HepG2 cells after 96 hrs by MTT assay; type: functional, cell-based; conditions: HepG2, 96 h
[22] = system: MCF7; assay: Induction of apoptosis in human MCF7 cells assessed as late apoptotic cells at 1 nM after 96 hrs by annexinV/propidium iodide staining-based flow cytometric analysis (reference value: 5.02 %); type: functional
[23] = system: MCF7; assay: Induction of apoptosis in human MCF7 cells assessed as caspase 7 cleavage at 1 nM after 96 hrs by Western blot analysis; type: functional, cell-based; outline: as §3
[24] = system: MCF7; assay: Induction of apoptosis in human MCF7 cells assessed as viable cells at 1 nM after 96 hrs by annexinV/propidium iodide staining-based flow cytometric analysis (reference value: 89 %); type: functional; conditions: MCF7, 96 h, read-out: Activity
[25] = system: MCF7; assay: Down regulation of ABCG2 expression in human MCF7 cells at 1 nM after 96 hrs by Western blot analysis

**Q.** For `CC1(C)OC1Cc1cc(CC2=C(c3ccc(O)cc3)C(=O)OC2=O)ccc1O` (configuration not stated), which Activity [1] is on record?
**A.** inactive

**Q.** Which Activity [1] does the source give for `COC(=O)[C@@]1(Cc2ccc(O)c(CC=C(C)C)c2)OC(=O)C(O)=C1c1ccc(O)cc1` here?
**A.** inactive

**Q.** With `COC(=O)[C@]1(Cc2ccc3c(c2)C[C@H](C(C)(C)O)O3)OC(=O)C(O)=C1c1ccc(O)cc1` as the molecule, how does the Activity [1] read?
**A.** inactive

**Q.** For `COC(=O)[C@]1(Cc2ccc3c(c2)C[C@H](O)C(C)(C)O3)OC(=O)C(O)=C1c1ccc(O)cc1`, which Activity [1] is on record?
**A.** inactive

**Q.** How did the Activity [1] turn out when `COC(=O)c1cc(O)cc(OC)c1C(=O)c1c(O)c(Cl)c(C)c(Cl)c1O` was run?
**A.** inactive

**Q.** How did the Activity [1] turn out when `COC(=O)c1cc(O)cc(OC)c1Oc1c(Cl)c(C)c(Cl)c(O)c1C(=O)O` was run?
**A.** inactive

**Q.** How did the Activity [1] turn out when `COC(=O)c1cc(O)cc(OC)c1Oc1c(Cl)c(C)c(Cl)c(O)c1C(=O)OC` was run?
**A.** inactive

**Q.** `COC(=O)c1cc(O)cc(OC)c1Oc1cc(C)cc(O)c1C(=O)O` was tested. Which Activity [1] did it give?
**A.** inactive

**Q.** For `COc1cc(COC(C)=O)cc2c1C(=O)c1c(O)cc(O)cc1C2=O`, which Activity [1] is on record?
**A.** inactive

**Q.** `COc1cc(O)cc(C(=O)O)c1C(=O)c1c(O)c(Cl)c(C)c(Cl)c1O` was tested. Which Activity [1] did it give?
**A.** inactive

**Q.** With `COc1cc(O)cc2c1C(=O)c1c(O)cc(C)cc1C2=O` as the molecule, how does the Activity [1] read?
**A.** inactive

**Q.** How did the Activity [2] turn out when `COc1ccc2c3c([nH]c2c1)[C@H](C=C(C)C)N1C(=O)[C@@H]2CCCN2C(=O)[C@@H]1C3` [FUMITREMORGIN] was run?
**A.** 0.81%

**Q.** Which viability at 0.01 µM [3] does the source give for `CC(=O)O[C@H]1C(=O)[C@@]2(C)[C@H]([C@H](OC(=O)c3ccccc3)[C@]3(O)C[C@H](OC(=O)[C@H](O)[C@@H](NC(=O)c4ccccc4)c4ccccc4)C(C)=C1C3(C)C)[C@]1(OC(C)=O)CO[C@@H]1C[C@@H]2O` [PACLITAXEL] here?
**A.** 72.1%

**Q.** What about the Activity [4] of the same molecule?
**A.** 2.91%

**Q.** What about the Activity [5] of the same molecule?
**A.** 1.71%

**Q.** What about the Activity [6] of the same molecule?
**A.** 15.6%

**Q.** And the Activity [7]?
**A.** 1.65%

**Q.** And the Activity [8]?
**A.** Dose-dependent effect

**Q.** And the Activity [9]?
**A.** 9.34%

**Q.** `C/C=C/C1=CC(=O)[C@@H](O)[C@@H]1O` [TERREIN] was tested. Which Activity [10] did it give?
**A.** Active

**Q.** And the viability at 0.01 µM [3]?
**A.** 65.6%

**Q.** And the inhibition of growth at 0.001 µM [11]?
**A.** 70%

**Q.** What about the Activity [12] of the same molecule?
**A.** Active

**Q.** What about the Activity [13] of the same molecule?
**A.** Active

**Q.** And the inhibition [14]?
**A.** Active

**Q.** What about the IC50 [15] of the same molecule?
**A.** 9.8 µM

**Q.** What about the Activity [4] of the same molecule?
**A.** 2.48%

**Q.** What about the Activity [5] of the same molecule?
**A.** 0.77%

**Q.** What about the Activity [16] of the same molecule?
**A.** 29.6%

**Q.** What about the Activity [17] of the same molecule?
**A.** 1.89%

**Q.** What about the IC50 [18] of the same molecule?
**A.** 0.0011 µM

**Q.** And the Activity [19]?
**A.** Active

**Q.** What about the Activity [6] of the same molecule?
**A.** 24%

**Q.** What about the Activity [7] of the same molecule?
**A.** 0.89%

**Q.** And the Activity [20]?
**A.** Active

**Q.** What about the IC50 [21] of the same molecule?
**A.** 0.0668 µM

**Q.** And the Activity [8]?
**A.** Dose-dependent effect

**Q.** And the Activity [22]?
**A.** 8.89%

**Q.** And the Activity [23]?
**A.** Active

**Q.** What about the viability at 0.001 µM [24] of the same molecule?
**A.** 59.7%

**Q.** What about the Activity [25] of the same molecule?
**A.** Active

**Q.** And the Activity [9]?
**A.** 7.92%
